One assay has as its system A549. The assay is described as follows: Cytotoxicity against human A549 cells after 24 hrs by MTT assay. The assay is classed as functional, cell-based. As to conditions: A549, 24 h. A digest of the protocol:
(§1)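 In vitro antiproliferative screen by MTT assay against human MCF-7 breast, HeLa cervical, A549 lung adenocarcinoma and HepG-2 hepatoma cells. Output is the IC50.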

For the next assay, the system named is HeLa. Kind of assay: Cytotoxicity against human HeLa cells after 24 hrs by MTT assay. The assay is classed as functional, cell-based. Summed up: as §1
Another assay relates to MCF7. The assay is described as follows: Cytotoxicity against human MCF7 cells after 24 hrs by MTT assay. Format: functional, cell-based. As to conditions: MCF7, 24 h. A digest of the protocol:
as §1
Background: Formazan colour is commonly taken as a measure of viable cells.

A further assay concerns HepG2. The assay is described as follows: Cytotoxicity against human HepG2 cells after 24 hrs by MTT assay. The assay is classed as functional, cell-based. As to conditions: HepG2, 24 h. A digest of the protocol:
as §1

The test system of another assay is L02. Kind of assay: Cytotoxicity against human L02 cells after 24 hrs by MTT assay. The assay is classed as cell-based. As to conditions: L02, 24 h. A digest of the protocol:
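Normal human liver L02 cells were tested at multiple concentrations in an MTT assay. Output is the median cytotoxic concentration (CC50).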

The next assay is filed under the species Homo sapiens. The assay is described as follows: Induction of tubulin depolymerization in human MCF7 cells at 1 uM after 12 hrs by DAPI staining based confocal microscopic analysis. Format: cell-based.

Molecules are shown by their SMILES. pIC50: −log10 of the molar value. Activity calls are given as the source filed them. The rule behind the calls is not given here.

The term pIC50 denotes −log10 of the IC50, conventionally taken in molar units. Read a high pIC50 as a small IC50.

In the case of `COc1cc([C@@H]2c3cc4c(cc3[C@H](OC(=O)CN3CCN(c5ccccc5)CC3)[C@H]3COC(=O)[C@H]23)OCO4)cc(OC)c1OC`, the pIC50 is 4.82 with A549; 4.48 with HeLa; 4.66 in the assay with MCF7; 4.78 in the assay on HepG2; 4.12 in the assay with L02.
As for `COc1cc([C@@H]2c3cc4c(cc3[C@H](OC(=O)CN3CCN(c5ccc([N+](=O)[O-])cc5)CC3)[C@H]3COC(=O)[C@H]23)OCO4)cc(OC)c1OC`, the pIC50 was 5.09 in the assay with A549; 4.96 with HeLa; 5.02 in the assay with MCF7; 5.16 in the assay on HepG2; below 4.00 in the assay with L02.
For `COc1cc([C@@H]2c3cc4c(cc3[C@H](OC(=O)CN3CCN(C(c5ccc(F)cc5)c5ccc(F)cc5)CC3)[C@H]3COC(=O)[C@H]23)OCO4)cc(OC)c1OC`, the pIC50 was 4.88 in the assay on A549; 5.02 in the assay with HeLa; 5.21 in the assay on MCF7; 5.15 in the assay on HepG2; below 4.00 in the assay on L02.
Regarding `COc1cc([C@@H]2c3cc4c(cc3[C@H](OC(=O)CN3CCN(c5ccc(F)cc5)CC3)[C@H]3COC(=O)[C@H]23)OCO4)cc(OC)c1OC`, the pIC50 was 4.92 in the assay with A549; 4.76 with HeLa; 5.07 in the assay on MCF7; 4.90 in the assay with HepG2; below 4.00 in the assay with L02.
On to `COc1cc([C@@H]2c3cc4c(cc3[C@H](OC(=O)CN3CCN(c5ccccc5Cl)CC3)[C@H]3COC(=O)[C@H]23)OCO4)cc(OC)c1OC`, for which the pIC50 with A549 was 5.07; in the assay on HeLa it was 4.95; in the assay on MCF7, 5.00; with HepG2, 4.75; in the assay on L02, below 4.00.
In the case of `COc1cc2c(c(OC)c1OC)-c1ccc(OC)c(=O)cc1[C@@H](NC(C)=O)CC2`, the outcome in the assay listed under Homo sapiens was Active.
`COc1cc([C@@H]2c3cc4c(cc3[C@H](OC(=O)CN3CCN(c5cccc(Cl)c5Cl)CC3)[C@H]3COC(=O)[C@H]23)OCO4)cc(OC)c1OC`: the pIC50 was 5.12 with A549; 5.11 in the assay on HeLa; 5.52 in the assay on MCF7; 5.21 in the assay with HepG2; 4.01 in the assay with L02.
For `COc1cc([C@@H]2c3cc4c(cc3[C@H](OC(=O)CN3CCN(c5cccc(C(F)(F)F)c5)CC3)[C@H]3COC(=O)[C@H]23)OCO4)cc(OC)c1OC` the same measures were 4.96, 5.17, 5.14, 5.02 and below 4.00.
With `CC(=O)O[C@H]1C(=O)[C@@]2(C)[C@H]([C@H](OC(=O)c3ccccc3)[C@]3(O)C[C@H](OC(=O)[C@H](O)[C@@H](NC(=O)c4ccccc4)c4ccccc4)C(C)=C1C3(C)C)[C@]1(OC(C)=O)CO[C@@H]1C[C@@H]2O`, the outcome in the assay listed under Homo sapiens was inactive.
As to `COc1cc([C@@H]2c3cc4c(cc3[C@@H](O[C@@H]3O[C@@H]5CO[C@@H](C)O[C@H]5[C@H](O)[C@H]3O)[C@H]3COC(=O)[C@H]23)OCO4)cc(OC)c1O` [ETOPOSIDE], the pIC50 with A549 was 5.21; in the assay with HeLa it was 5.80; in the assay on MCF7, 5.68; with HepG2 it was 5.26; with L02, 5.11.
The matching figures for `COc1cccc(N2CCN(CC(=O)O[C@H]3c4cc5c(cc4[C@@H](c4cc(OC)c(OC)c(OC)c4)[C@H]4C(=O)OC[C@@H]43)OCO5)CC2)c1`: 4.64, 4.44, 4.91, 4.44 and below 4.00.
The matching figures for `COc1cc([C@@H]2c3cc4c(cc3[C@H](OC(=O)CN3CCN(c5ccccc5F)CC3)[C@H]3COC(=O)[C@H]23)OCO4)cc(OC)c1OC`: 5.01, 4.74, 4.93, 4.81 and below 4.00.
For `COc1ccccc1N1CCN(CC(=O)O[C@H]2c3cc4c(cc3[C@@H](c3cc(OC)c(OC)c(OC)c3)[C@H]3C(=O)OC[C@@H]32)OCO4)CC1` the same measures were 4.54, below 4.30, 4.32, 4.47 and 4.04.
As to `COc1cc([C@@H]2c3cc4c(cc3[C@H](OC(=O)CN3CCN(c5cccc(Cl)c5)CC3)[C@H]3COC(=O)[C@H]23)OCO4)cc(OC)c1OC`, the pIC50 with A549 was 5.03; in the assay on HeLa, 5.08; with MCF7, 5.01; in the assay on HepG2 it was 4.87; in the assay with L02, 4.00.
As for `COc1cc([C@@H]2c3cc4c(cc3[C@H](OC(=O)CN3CCN(C(c5ccccc5)c5ccccc5)CC3)[C@H]3COC(=O)[C@H]23)OCO4)cc(OC)c1OC`, the pIC50 in the assay with A549 was 4.91; with HeLa it was 4.63; with MCF7, 4.78; with HepG2, 4.79; in the assay on L02, 4.18.
`COc1cc([C@@H]2c3cc4c(cc3[C@H](OC(=O)CN3CCN(c5ccc(C)cc5C)CC3)[C@H]3COC(=O)[C@H]23)OCO4)cc(OC)c1OC`: the negative logarithm of the IC50 (pIC50) was 4.46 in the assay on A549; 4.64 in the assay with HeLa; below 4.30 in the assay with MCF7; 4.34 with HepG2; 4.03 in the assay with L02.
For `COc1ccc(N2CCN(CC(=O)O[C@H]3c4cc5c(cc4[C@@H](c4cc(OC)c(OC)c(OC)c4)[C@H]4C(=O)OC[C@@H]43)OCO5)CC2)cc1`, the pIC50 with A549 is 4.78; in the assay with HeLa, 4.50; in the assay on MCF7, 4.87; in the assay with HepG2 it was 4.59; in the assay on L02, 4.06.
For `COc1cc([C@@H]2c3cc4c(cc3[C@H](OC(=O)CN3CCN(C(c5ccccc5)c5ccc(Cl)cc5)CC3)[C@H]3COC(=O)[C@H]23)OCO4)cc(OC)c1OC` (some centres not stated) the same measures were 4.85, 4.91, 5.11, 4.96 and below 4.00.

Values taken from ChEMBL document CHEMBL4052804, “Design and synthesis of piperazine acetate podophyllotoxin ester derivatives targeting tubulin depolymerization as new anticancer agents” (Bioorg Med Chem Lett, 2017).
